Data taken from ChEMBL document CHEMBL1141857, “Lichen metabolites. 1. Inhibitory action against leukotriene B4 biosynthesis by a non-redox mechanism” (J Nat Prod, 1999).

Key:
[1] = Inhibition of AAPH-induced lipid peroxidation in bovine brain phospholipid liposome; format: functional, tissue-based, Bos taurus
How it was run: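 Bovine brain phospholipid liposomes (1 mg/mL final) in 30 mM KH2PO4-KOH buffer, pH 7.4, with 10 mM AAPH and test compound at variable concentrations (acetone vehicle). Incubated 1 h at 37 °C with shaking. BHT, HCl and TBA then added; TBA-reactive material extracted into butanol and read at 532 nm against an MDA standard.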

PMNL = test: Inhibition of LTB4 biosynthesis in A-23187-stimulated bovine PMNL cells; format: functional, cell-based; settings: Bos taurus
How it was run: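 Bovine PMNL (10^7 cells/mL) preincubated with compound 15 min at 37 °C, then stimulated with Ca-ionophore. LTB4 and 5-HETE released after 10 min quantified by reversed-phase HPLC. Inhibition = (1 − test/control) × 100, test n = 3, control n = 6–8. IC50 interpolated from log concentration–response plot using ≥4 concentrations spanning 50%.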

[2] = system: Radical scavenging activity; test: Antioxidant activity assessed as DPPH radical scavenging activity at equimolar amount of compound; format: functional
How it was run: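 Test compound and DPPH mixed at equal concentrations (each […] as printed) in acetone–PBS 1:1 v/v. DPPH reduction followed spectrophotometrically at 516 nm. Reciprocal DPPH concentration plotted against time; second-order rate constant taken from slope, mean of n = 3–6.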

[3] = Prooxidant activity assessed as hydroxyl radical formation at 75 uM measured as malondialdehyde per mmol of deoxyribose by deoxyribose assay; format: functional
How it was run: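 Final mixture: 2 mM 2-deoxy-D-ribose, 0.1 mM FeCl3, 30 mM KH2PO4-KOH pH 7.4, 75 μM compound, acetonitrile vehicle controls; 2 h at 37 °C with shaking. TCA and TBA added, heated 100 °C 15 min, butanol-extracted, A532 read. Calibrated against MDA from tetraethoxypropane; reported as μmol MDA/mmol deoxyribose, n = 3.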

IC50 [1] [µM]	IC50 (PMNL) [µM]	SMILES	Activity [2] [M⁻¹ s⁻¹]	Activity [3] [µmol]
> 200	42	CC(=O)C1=C(O)C=C2Oc3c(C(C)=O)c(O)c(C)c(O)c3[C@@]2(C)C1=O [(+)-USNIC ACID]	< 1	1.47
79		O=C1c2c(O)cccc2Cc2cccc(O)c21 [ANTHRALIN]	24.2	
> 200	6	COC(=O)c1c(C)cc(OC(=O)c2c(C)cc(O)c(C=O)c2O)c(C)c1O [ATRANORIN]	11.5	0
> 200	> 60	COC(=O)c1c(C)cc(O)c(C)c1O [ATRARIC ACID]	5.95	1.43
> 200	8	COc1cc(C)c(C(=O)Oc2cc(C)c(C(=O)O)c(O)c2C)c(OC)c1C [DIFFRACTAIC ACID]	< 1	0.12
> 200	40	CCOC(=O)c1c(C)cc(O)c(C=O)c1O [ETHYL HEMATOMMATE]	12.2	0.3
> 200	> 60	Cc1cc(OC(=O)c2c(C)cc(OC(=O)c3c(C)cc(O)cc3O)cc2O)cc(O)c1C(=O)O [GYROPHORIC ACID]	3.63	0.12
2	0.4	CC(Cc1ccc(O)c(O)c1)C(C)Cc1ccc(O)c(O)c1 (centres undefined) [NORDIHYDROGUAIARETIC ACID]	> 100	0.23
> 200	9	C=C1C(=O)O[C@@H](CCCCCCCCCCCCC)[C@@H]1C(=O)O [PROTOLICHESTERINIC ACID]	< 1	0.08
